According to ChEMBL document CHEMBL4610112, “Novel Pyrrolopyridone Bromodomain and Extra-Terminal Motif (BET) Inhibitors Effective in Endocrine-Resistant ER+ Breast Cancer with Acquired Resistance to Fulvestrant and Palbociclib” (J Med Chem, 2020):
The source made the active and inactive calls. The calls are words filed in the database; no cut-off is given here.

Columns and labels:
[1] = molecular target: T1, Bromodomain-containing protein 4 (Homo sapiens, UniProt O60885); test: Displacement of APC-labeled biotinylated-avidin from Euphorium-chelated recombinant human BRD4 bromodomain 1 expressed in Escherichia coli preincubated for 15 mins followed by APC-labeled biotinylated-avidin addition and measured after 1 hr under dark condition by TR-FRET assay
[2] = Growth inhibition of fulvestrant-resistant human MCF7:CFR cells measured after 5 days by Hoechst 33342 dye based imaging analysis; type: functional, cell-based; conditions: 120 h
In short: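 MCF-7:CFR cells kept 2 days in phenol red-free RPMI 1640 with 10% charcoal–dextran FBS, then seeded at 2000 cells/well. Single treatment at 0.1 nM–10 μM (0.1% DMSO final) for 5 days. Nuclei stained with Hoechst 33342 and counted by imaging. Survival normalized to DMSO (100%) and JQ1 3 μM (0%). Mean ± SEM from at least two passages, triplicates in each.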

MCF7:CFR [3] = test: Down regulation of c-MYC gene expression in fulvestrant-resistant human MCF7:CFR cells at 100 nM measured after 24 hrs; type: functional, cell-based
In short: (§1)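 MCF-7:CFR cells exposed to compound at 100 nM, with DMSO (0.01%) as control, for 24 h. RNA extracted and analysed by RNA-seq. Values are log2-fold changes in gene expression against the vehicle control.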

MCF7:CFR [4] = test: Growth inhibition of fulvestrant-resistant human MCF7:CFR 3D spheroid cells at 100 nM supplemented with fresh medium containing compound every 2 to 3 days for 9 days by celltitre-glo assay relative to control; type: functional
In short: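 MCF-7:CFR cells seeded at 1000 cells/well in ultralow-attachment round-bottom plates and grown 24 h untreated as spheroids. Half the medium then replaced with 2× treatment medium, repeated every 2–3 days. Viability read by CellTiter-Glo 3D luminescence at day 9 and normalized to blank (medium plus reagent).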

MCF7:CFR [5] = test: Down regulation of cyclin-D gene expression in fulvestrant-resistant human MCF7:CFR cells at 100 nM measured after 24 hrs; type: functional, cell-based; in short: as §1
MCF7:CFR [6] = test: Growth inhibition of fulvestrant-resistant human MCF7:CFR cells at < 300 nM treated for 3 hrs followed by compound washout and measured after 5 days by Hoechst 33342 dye based imaging analysis; type: functional, cell-based
MCF7:CFR [7] = test: Down regulation of n-MYC gene expression in fulvestrant-resistant human MCF7:CFR cells at 100 nM measured after 24 hrs; type: functional, cell-based; in short: as §1
MCF7:CFR [8] = test: Up regulation of CDKN1B gene expression in fulvestrant-resistant human MCF7:CFR cells at 100 nM measured after 24 hrs; type: functional, cell-based; in short: as §1
CYP2A6 = CYP2A6 (Homo sapiens, UniProt P11509); test: Inhibition of human CYP2A6 at 10 uM; type: ADME
CYP2A6, sequence (P11509 whole entry): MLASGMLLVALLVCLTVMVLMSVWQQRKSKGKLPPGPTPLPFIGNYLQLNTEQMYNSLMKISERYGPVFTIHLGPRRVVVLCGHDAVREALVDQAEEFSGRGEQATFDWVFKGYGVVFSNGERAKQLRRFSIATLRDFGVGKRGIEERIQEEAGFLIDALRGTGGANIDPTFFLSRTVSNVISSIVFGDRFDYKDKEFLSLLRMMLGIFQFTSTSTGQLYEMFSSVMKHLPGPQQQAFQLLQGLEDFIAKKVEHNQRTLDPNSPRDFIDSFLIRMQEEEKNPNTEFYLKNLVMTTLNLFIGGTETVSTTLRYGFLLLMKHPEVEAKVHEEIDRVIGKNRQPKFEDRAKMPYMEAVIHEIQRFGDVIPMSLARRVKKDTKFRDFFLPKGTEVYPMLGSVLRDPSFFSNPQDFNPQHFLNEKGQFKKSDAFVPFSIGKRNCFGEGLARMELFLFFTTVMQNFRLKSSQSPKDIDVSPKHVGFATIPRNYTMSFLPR
MCF7:TAM1 [9] = test: Antitumor activity against human MCF7:TAM1 cells xenografted in ovariectomized athymic Nude-Foxn1 mouse assessed as tumor growth inhibition at 50 mg/kg/day, po administered via gavage for 4 weeks in presence of fulvestrant; type: functional, organism-based
In short: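 Orthotopic xenografts of MCF-7:Tam1 cells in 4–6 week old female ovariectomized athymic nude (nude/Foxn1) mice, established with daily tamoxifen 1.5 mg/mouse. Daily oral gavage at 50 (mg/kg)/day for 4 weeks in 0.5% (w/v) HPMC/TWEEN80 1% in water, given alongside fulvestrant 1 mg/mouse/week sc. Tumor volume measured weekly by caliper as length × width² × π/6. TGI computed from day 28 versus initial volumes, relative to vehicle.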

[10] = molecular target: T1, Bromodomain-containing protein 4; test: Displacement of APC-labeled biotinylated-avidin from Euphorium-chelated recombinant human BRD4 bromodomain 2 expressed in Escherichia coli preincubated for 15 mins followed by APC-labeled biotinylated-avidin addition and measured after 1 hr under dark condition by TR-FRET assay
MCF7:TAM1 [11] = test: Antitumor activity against human MCF7:TAM1 cells xenografted in ovariectomized athymic Nude-Foxn1 mouse assessed as tumor growth inhibition at 50 mg/kg/day, po administered via gavage for 4 weeks; type: functional, organism-based
[12] = Protein binding in plasma (unknown origin); type: ADME, cell-free; conditions: human
In short: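 Protein binding reported as percent bound, ketoconazole as reference compound. Run by a contract lab.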

CYP2D6 = CYP2D6 (Homo sapiens, UniProt P10635); test: Inhibition of human CYP2D6 at 10 uM; type: ADME
CYP2D6, sequence (P10635 whole entry): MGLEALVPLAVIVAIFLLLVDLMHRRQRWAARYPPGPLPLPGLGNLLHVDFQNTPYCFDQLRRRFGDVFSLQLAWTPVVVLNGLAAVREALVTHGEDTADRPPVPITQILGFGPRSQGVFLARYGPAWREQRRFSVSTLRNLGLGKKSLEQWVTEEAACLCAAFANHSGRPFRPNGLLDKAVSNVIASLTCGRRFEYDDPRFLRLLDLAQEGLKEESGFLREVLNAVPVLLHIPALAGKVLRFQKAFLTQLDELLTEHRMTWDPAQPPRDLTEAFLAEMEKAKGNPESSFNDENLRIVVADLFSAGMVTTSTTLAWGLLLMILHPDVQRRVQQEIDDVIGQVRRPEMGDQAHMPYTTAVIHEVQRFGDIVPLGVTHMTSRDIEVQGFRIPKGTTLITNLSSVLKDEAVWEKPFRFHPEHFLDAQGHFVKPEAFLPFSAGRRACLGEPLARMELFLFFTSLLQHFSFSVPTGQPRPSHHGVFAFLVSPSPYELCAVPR

CYP3A4 = CYP3A4 (Homo sapiens, UniProt P08684); test: Inhibition of human CYP3A4 at 10 uM; type: ADME
CYP3A4, sequence (P08684 whole entry): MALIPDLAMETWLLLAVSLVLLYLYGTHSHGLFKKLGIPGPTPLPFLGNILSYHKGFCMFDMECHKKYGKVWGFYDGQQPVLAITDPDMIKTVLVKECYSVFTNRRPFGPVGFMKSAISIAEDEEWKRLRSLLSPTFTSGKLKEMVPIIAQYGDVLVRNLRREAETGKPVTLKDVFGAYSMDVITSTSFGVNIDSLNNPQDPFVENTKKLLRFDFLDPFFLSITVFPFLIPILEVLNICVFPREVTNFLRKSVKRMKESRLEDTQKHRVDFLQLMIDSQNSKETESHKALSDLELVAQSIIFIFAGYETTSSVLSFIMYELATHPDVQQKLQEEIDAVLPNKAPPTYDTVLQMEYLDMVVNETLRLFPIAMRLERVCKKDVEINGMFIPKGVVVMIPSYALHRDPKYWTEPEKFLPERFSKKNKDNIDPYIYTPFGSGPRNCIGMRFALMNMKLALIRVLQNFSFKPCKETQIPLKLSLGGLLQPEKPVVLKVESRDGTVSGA

CYP2C8 = CYP2C8 (Homo sapiens, UniProt P10632); test: Inhibition of human CYP2C8 at 10 uM; type: ADME
CYP2C8, sequence (P10632 whole entry): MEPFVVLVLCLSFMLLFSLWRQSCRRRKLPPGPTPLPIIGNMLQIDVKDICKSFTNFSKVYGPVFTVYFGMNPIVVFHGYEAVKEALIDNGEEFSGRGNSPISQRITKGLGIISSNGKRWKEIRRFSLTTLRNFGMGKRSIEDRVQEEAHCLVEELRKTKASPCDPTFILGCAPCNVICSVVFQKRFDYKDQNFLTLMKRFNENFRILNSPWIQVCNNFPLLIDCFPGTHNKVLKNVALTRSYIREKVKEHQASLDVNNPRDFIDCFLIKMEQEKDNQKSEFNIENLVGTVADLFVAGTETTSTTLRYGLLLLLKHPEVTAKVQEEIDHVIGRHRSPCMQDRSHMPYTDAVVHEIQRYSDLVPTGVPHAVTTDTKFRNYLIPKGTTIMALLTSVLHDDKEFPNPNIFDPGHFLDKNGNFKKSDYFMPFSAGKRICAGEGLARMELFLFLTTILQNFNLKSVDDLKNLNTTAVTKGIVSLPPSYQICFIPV

Compound	IC50 [1]	IC50 [2]	further results
Cn1cc(-c2cc(NS(C)(=O)=O)c3ccn(Cc4cccc(F)c4)c3c2)c2cc[nH]c(=O)c21	174 nM	70 nM	–
Cc1sc2c(c1C)C(c1ccc(Cl)cc1)=N[C@@H](CC(=O)OC(C)(C)C)c1nnc(C)n1-2	–	90 nM	Activity (MCF7:CFR [3]): Active; growth inhibition (GI) (MCF7:CFR [4]): Active; Activity (MCF7:CFR [5]): Active; growth inhibition (GI) (MCF7:CFR [6]): inactive; Activity (MCF7:CFR [7]): Active; Activity (MCF7:CFR [8]): Active
O=c1ccc2ccccc2o1 [COUMARIN]	–	–	inhibition at 10 µM (CYP2A6): 98.2%
CCS(=O)(=O)N(c1cccc2c1nc(-c1cn(C)c3c(=O)[nH]ccc13)n2Cc1ccc(F)cc1)S(=O)(=O)CC	–	1780 nM	–
Cn1cc(-c2cc(NS(C)(=O)=O)c3ccn(Cc4ccc(F)cc4)c3c2)c2ccnc(O)c21	96 nM	17 nM	–
Cn1cc(-c2cc(NS(C)(=O)=O)c3cnn(Cc4ccc(F)cc4)c3c2)c2cc[nH]c(=O)c21	89 nM	68 nM	–
CCS(=O)(=O)Nc1cc(-c2cn(C)c3c(=O)[nH]ccc23)cc2c1ccn2Cc1ccc(F)cc1	48 nM	56 nM	–
CCNC(=O)C[C@@H]1N=C(c2ccc(Cl)cc2)c2cc(OC)ccc2-n2c(C)nnc21	–	–	TGI (MCF7:TAM1 [9]): Active
C[C@]12CC[C@@H]3c4ccc(O)cc4C[C@@H](CCCCCCCCC[S+]([O-])CCCC(F)(F)C(F)(F)F)[C@H]3[C@@H]1CC[C@@H]2O (some centres not stated)	–	–	growth inhibition (GI) (MCF7:CFR [4]): inactive
Cn1cc(-c2cc(NS(C)(=O)=O)c3ccn(C(C)(c4ccccn4)c4ccccn4)c3c2)c2cc[nH]c(=O)c21	12.9 nM	10 nM	IC50 [10]: 12.7 nM
CCS(=O)(=O)Nc1cc(-c2cn(C)c3c(O)nccc23)cc2c1cnn2Cc1ccc(F)cc1	54 nM	25 nM	–
CC/C(=C(\c1ccccc1)c1ccc(OCCN(C)C)cc1)c1ccccc1	–	–	TGI (MCF7:TAM1 [11]): inactive
CCS(=O)(=O)Nc1cccc2c1nc(-c1cn(C)c3c(=O)[nH]ccc13)n2Cc1ccc(F)cc1	1430 nM	708 nM	–
CC(=O)N1CCN(c2ccc(OCC3COC(Cn4ccnc4)(c4ccc(Cl)cc4Cl)O3)cc2)CC1 (configuration not stated) [KETOCONAZOLE]	–	–	PPB [12]: 98.35%
Cn1cc(-c2cc(NS(C)(=O)=O)c3ccn(CC4CC(F)(F)C4)c3c2)c2cc[nH]c(=O)c21	161 nM	62 nM	–
COc1ccc2c(c1)[C@]13CCCC[C@@H]1[C@H](C2)N(C)CC3 [DEXTROMETHORPHAN]	–	–	inhibition at 10 µM (CYP2D6): 94.4%

Compound	IC50 [1]	IC50 [2]	further results
Cc1ncc2n1-c1ccc(Cl)cc1C(c1ccccc1F)=NC2 [MIDAZOLAM]	–	–	inhibition at 10 µM (CYP3A4): 99.5%
Cc1cc(F)ccc1Cn1ccc2cc(NS(C)(=O)=O)cc(-c3cn(C)c4c(=O)[nH]ccc34)c21	1000 nM	3580 nM	–
Cn1cc(-c2cc(NS(C)(=O)=O)cc3ccn(Cc4ccc(F)cc4)c23)c2cc[nH]c(=O)c21	1180 nM	1990 nM	–
Cc1cc(F)ccc1Cn1ccc2c(NS(C)(=O)=O)cc(-c3cn(C)c4c(=O)[nH]ccc34)cc21	600 nM	119 nM	–
CCS(=O)(=O)Nc1cc(-c2cn(C)c3c(=O)[nH]ccc23)cc2c1ccn2Cc1c(C)cccc1C	158 nM	35 nM	–
Cc1cccc(C)c1Cn1ccc2c(NS(C)(=O)=O)cc(-c3cn(C)c4c(=O)[nH]ccc34)cc21	175 nM	49 nM	–
CCS(=O)(=O)Nc1cc(-c2cn(C)c3c(=O)[nH]ccc23)cc2c1ccn2C(c1ccccc1)c1ccccc1	83 nM	15 nM	–
Cc1cc(F)cc(C)c1Cn1ccc2cc(NS(C)(=O)=O)cc(-c3cn(C)c4c(=O)[nH]ccc34)c21	1400 nM	526 nM	–
COc1nnc2ccc(N3CCC(c4ccc(OCCN5CCN(C)C(=O)[C@H]5C)cc4)CC3)nn12	–	–	growth inhibition (GI) (MCF7:CFR [4]): Active
CC(=O)O[C@H]1C(=O)[C@@]2(C)[C@H]([C@H](OC(=O)c3ccccc3)[C@]3(O)C[C@H](OC(=O)[C@H](O)[C@@H](NC(=O)c4ccccc4)c4ccccc4)C(C)=C1C3(C)C)[C@]1(OC(C)=O)CO[C@@H]1C[C@@H]2O [PACLITAXEL]	–	–	inhibition at 10 µM (CYP2C8): 80.9%
CC/C(=C(\c1ccc(O)cc1)c1ccc(OCCN(C)C)cc1)c1ccccc1	–	–	growth inhibition (GI) (MCF7:CFR [4]): inactive
Cn1cc(-c2cc(C(C)(C)O)c3ccn(C(C)(c4ccccn4)c4ccccn4)c3c2)c2cc[nH]c(=O)c21	39.6 nM	20 nM	IC50 [10]: 220 nM
Cn1cc(-c2cc(NS(C)(=O)=O)c3ccn(CC4(C)COC4)c3c2)c2cc[nH]c(=O)c21	180 nM	134 nM	–
CC(=O)Nc1cc(-c2cn(C)c3c(=O)[nH]ccc23)cc2c1ccn2C(C)(c1ccccn1)c1ccccn1	8.3 nM	11 nM	IC50 [10]: 21.6 nM
CC(C)C(=O)Nc1cc(-c2cn(C)c3c(=O)[nH]ccc23)cc2c1ccn2C(C)(c1ccccn1)c1ccccn1	13 nM	17 nM	IC50 [10]: 62.8 nM
CCC(c1ccccn1)(c1ccccn1)n1ccc2c(NS(=O)(=O)CC)cc(-c3cn(C)c4c(=O)[nH]ccc34)cc21	9.4 nM	2.2 nM	–
